B1: NELF-E aptamer (parent)
chain: CCCAACGACUGCCGAGCGAGAUUACGCUUGAGCGCCCCACUGAGGAUGCCCACGGGCGAUUGGGGCACGG

The variants in the data set derive from B1. Put plainly: HiTS-RAP. As to conditions: with NELF-E (Drosophila). The essentials:
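Aptamer DNA templates bearing a T7 promoter and a ter site were sequenced on an Illumina GAIIx flowcell. T7 RNA polymerase then transcribed them in situ, and GST-Tus halted transcription over 30 minutes at 37°C. After a 30-minute room-temperature equilibration with NELF-E-mOrange at 0.064 to 1000 nM in HEPES binding buffer, clusters were imaged, using only the first binding curve. Intensities normalised to sequencing intensity were averaged per sequence and fitted with weighted Hill fits to give Kd, retaining only fits whose variance stayed under 1,000,000.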
The term Kd denotes a measure of binding affinity in units of concentration. Take CCCAACGACUGCCGAGCGAGAUGAUGCUUGAGCGCCCCACUGAGGAUGCCCACGGGCGAUUGGGGCACGG: the equilibrium dissociation constant (Kd) worked out at 5.73 nM. As for CCCAACGACUGCCGAGCGAGAUGAGGCUUGAGCGCCCCACUGAGGAUGCCCACGGGCGAUUGGGGCACGG, the dissociation constant (Kd) was 5.84 nM. To CCCAACGACUGCCGAGCGAGAUGACGCUUGUGCGCCCCACUGAGGAUGCCCACGGGCGAUUGGGGCACGG belongs 6.53 nM; to CCCAACGACUGCCGAGCGAGAUGACGCUUGGGCGCCCCACUGAGGAUGCCCACGGGCGAUUGGGGCACGG, 6.72 nM; to CCCAACGACUGCCGAGCGAGAUGACGCUUGAGCGCCCCACUGAGGAUGCCCACGGGCGAUUGGGGCGCGG, 6.23 nM. For CCCAACGACUGCCGAGCGAGAUGACGCUUGAGCGCCCCACUGAGGAUGCCCACGGGCGAUUGGGGCCCGG the value was 4.59 nM; for CCCAACGACUGCCGAGCGAGAUGACGCUUGAGCGCCCCACUGAGGAUGCCCACGGGCGAUUGGGGCUCGG, 7.58 nM. To CCCAACGACUGCCGAGCGAGAUAACGCUGGAGCGCCCCACUGAGGAUGCCCACGGGCGAUUGGGGCACGG belongs 5.75 nM. Take CCCAACGACUGCCGAGCGAGAGUACGCUUGAGCGCCCCACUGAGGAUGCCCACGGGCGAUUAGGGCACGG: the dissociation constant (Kd) was 18.2 nM. For CCCAACGACUGCCGAGCGAGAGUACGCUUGAGCGCCCCACUGAGGAUGCCCACGGGCGAUUUGGGCACGG, the Kd was 10.4 nM.

On to CCCAACGACUGCCGAGCGAGAGUACGCUUGAGCGCCCCACUGAGGAUGCCCACGGGCGAAUGGGGCACGG, for which the Kd amounted to 9.43 nM. To CCCAACGACUGCCGAGCGAGAGUACGCUUGAGCGCCCCACUGAGGAUGCCCACGGGCGACUGGGGCACGG belongs 10.8 nM; to CCCAACGACUGCCGAGCGAGAGUACGCUUGAGCGCCCCACUGAGGAUGCCCACGGGCGAGUGGGGCACGG, 7.18 nM; to CCCAACGACUGCCGAGCGAGAUGACGCUUGAGCGCCCCACUGAGGGUGCCCACGGGCGAUUGGGGCACGG, 59.5 nM. For CCCAACGACUGCCGAGCGAGAUGACGCUUGAGCGCCCCACUGAGGUUGCCCACGGGCGAUUGGGGCACGG the value was 69.3 nM; for CCCAACGACUGCCGAGCGAGAGUACGCUUGAGCGCCCCACUGAGGAUGCCCACGGUCGAUUGGGGCACGG, 5.99 nM. Take CCCAACGACUGCCGAGCGAGAGUACGCUUGAGCGCCCCACUGAGGAUGCCCACGGACGAUUGGGGCACGG: the Kd stood at 8.77 nM.

On to CCCAACGACUGCCGAGCGAGAUGACGCUUGAGAGCCCCACUGAGGAUGCCCACGGGCGAUUGGGGCACGG, for which the Kd is 5.51 nM. For CCCAACGACUGCCGAGCGAGAUGACGCUUGAGGGCCCCACUGAGGAUGCCCACGGGCGAUUGGGGCACGG the value was 8.04 nM. For CCCAACGACUGCCGAGCGAGAUGACGCUUGAGUGCCCCACUGAGGAUGCCCACGGGCGAUUGGGGCACGG the value was 6.01 nM. As to CCCAACGACUGCCGAGCGAGAUGUCGCUUGAGCGCCCCACUGAGGAUGCCCACGGGCGAUUGGGGCACGG, the Kd turned out to be 6.08 nM.

Consider CCCAACGACUGCCGAGCGAGAUGGCGCUUGAGCGCCCCACUGAGGAUGCCCACGGGCGAUUGGGGCACGG, for which the Kd was 5.97 nM.

Regarding CCCAACGACUGCCGAGCGAGAGUACGCUUGAGCGCCCCACUGAGGAUGCCCACGGGCGAUAGGGGCACGG, the dissociation constant Kd came to 29.9 nM. As for CCCAACGACUGCCGAGCGAGAGUACGCUUGAGCGCCCCACUGAGGAUGCCCACGGGCGAUGGGGGCACGG, the Kd is 9.56 nM. On to CCCAACGACUGCCGAGCGAGAGUACGCUUGAGCGCCCCACCGAGGAUGCCCACGGGCGAUUGGGGCACGG, for which the dissociation constant (Kd) amounted to 74.5 nM. With CCCAACGACUGCCGAGCGAGAGUACGCUUGAGCGCCCCACAGAGGAUGCCCACGGGCGAUUGGGGCACGG, the Kd is 81.8 nM. To CCCAACGACUGCCGAGCGAGAGUACGCUUGAGCGCCCCACGGAGGAUGCCCACGGGCGAUUGGGGCACGG belongs 5.36 nM. For CCCAACGACUGCCGAGCGAGAUCACGCUGGAGCGCCCCACUGAGGAUGCCCACGGGCGAUUGGGGCACGG the value was 4.34 nM; for CCCAACGACUGCCGAGCGAGAUGACGCUUGAGCGGCCCACUGAGGAUGCCCACGGGCGAUUGGGGCACGG, 7.07 nM; for CCCAACGACUGCCGAGCGAGAUGACGCUUGAGCGUCCCACUGAGGAUGCCCACGGGCGAUUGGGGCACGG, 11.5 nM. For CCCAACGACUGCCGAGCGAGAGUACGCUUGAGCGCCCCACUGAGGAGGCCCACGGGCGAUUGGGGCACGG the value was 7.29 nM. For CCCAACGACUGCCGAGCGAGAGUACGCUUGAGCGCCCCACUGAGGAAGCCCACGGGCGAUUGGGGCACGG, the Kd stood at 11.3 nM. CCCAACGACUGCCGAGCGAGAGUACGCUUGAGCGCCCCACUAAGGAUGCCCACGGGCGAUUGGGGCACGG: the dissociation constant (Kd) was determined as 49.8 nM. For CCCAACGACUGCCGAGCGAGAUAGCGCUUGAGCGCCCCACUGAGGAUGCCCACGGGCGAUUGGGGCACGG the value was 6.07 nM.

With CCCAACGACUGCCGAGCGAGAUGACGUUUGAGCGCCCCACUGAGGAUGCCCACGGGCGAUUGGGGCACGG, the Kd turned out to be 4.59 nM.

On to CCCAACGACUGCCGAGCGAGAGGACGCUUGAGCGCCCCACUGAGGAUGCCCACGGGCGAUUGGGGCACGG, for which the equilibrium dissociation constant (Kd) was found to be 6.17 nM. For the variant CCCAACGACUGCCGAGCGAGAGAACGCUUGAGCGCCCCACUGAGGAUGCCCACGGGCGAUUGGGGCACGG, the Kd was found to be 6.19 nM. To CCCAACGACUGCCGAGCGAGAGCACGCUUGAGCGCCCCACUGAGGAUGCCCACGGGCGAUUGGGGCACGG belongs 4.62 nM; to CCCAACGACUGCCGAGCGAGAGUACGCUUGAGCGCCCCACUGAGGAUGCCCACGGGCUAUUGGGGCACGG, 10.5 nM. For CCCAACGACUGCCGAGCGAGAUGACGCUUGAGCGCCCCACUGAGGAUGCCCACGGGCGAUUGGGGCACGG the value was 4.99 nM; for CCCAACGACUGCCGAGCGAGAUAACGCUUGAGCGCCCCACUGAGGAUGCCCACGGGCGAUUGGGGCACGG, 5.15 nM. For CCCAACGACUGCCGAGCGAGAUCACGCUUGAGCGCCCCACUGAGGAUGCCCACGGGCGAUUGGGGCACGG the value was 4.16 nM; for CCCAACGACUGCCGAGCGAGAGUACGCAUGAGCGCCCCACUGAGGAUGCCCACGGGCGAUUGGGGCACGG, 5.81 nM; for CCCAACGACUGCCGAGCGAGAGUACGCCUGAGCGCCCCACUGAGGAUGCCCACGGGCGAUUGGGGCACGG, 8.17 nM. Consider CCCAACGACUGCCGAGCGAGAGUACGCGUGAGCGCCCCACUGAGGAUGCCCACGGGCGAUUGGGGCACGG, for which the dissociation constant (Kd) was 6.89 nM.

In the case of CCCAACGACUGCCGAGCGAGAGUACGCUCGAGCGCCCCACUGAGGAUGCCCACGGGCGAUUGGGGCACGG, the Kd is 5.92 nM. On to CCCAACGACUGCCGAGCGAGAGUACGCUGGAGCGCCCCACUGAGGAUGCCCACGGGCGAUUGGGGCACGG, for which the Kd is 5.4 nM. Regarding CCCAACGACUGCCGAGCGAGAGUACGCUAGAGCGCCCCACUGAGGAUGCCCACGGGCGAUUGGGGCACGG, the Kd amounted to 5.82 nM.

For the variant CCCAACGACUGCCGAGCGAGAUGACGCUUGAGCGCCCCUCUGAGGAUGCCCACGGGCGAUUGGGGCACGG, the Kd turned out to be 24.8 nM.

Consider CCCAACGACUGCCGAGCGAGAUGACGCUUGAGCGCCCCGCUGAGGAUGCCCACGGGCGAUUGGGGCACGG, for which the Kd worked out at 8.65 nM. For CCCAACGACUGCCGAGCGAGAGUACGCUUGAGCGCCCCACUGAAGAUGCCCACGGGCGAUUGGGGCACGG the value was 17.5 nM; for CCCAACGACUGCCGAGCGAGAGUACGCUUGAGCGCCCCACUGAUGAUGCCCACGGGCGAUUGGGGCACGG, 17.2 nM; for CCCAACGACUGCCGAGCGAGAGUACGCUUGAGCGCCCCACUGAGGAUGCCCACUGGCGAUUGGGGCACGG, 7.13 nM. To CCCAACGACUGCCGAGCGAGAGUACGCUUGAGCGCCCCACUGAGGAUGCCCACAGGCGAUUGGGGCACGG belongs 12.1 nM; to CCCAACGACUGCCGAGCGAGAGUACGCUUGAGCGCCCCACUGAGAAUGCCCACGGGCGAUUGGGGCACGG, 74.7 nM; to CCCAACGACUGCCGAGCGAGAGUACGCUUGAGCGCCCCACUGAGUAUGCCCACGGGCGAUUGGGGCACGG, 7.63 nM. CCCAACGACUGCCGAGCGAGAGUACGCUUGAGCGCCCCACUGAGGAUGCCCACGGGCGAUUGUGGCACGG: the equilibrium dissociation constant (Kd) was 14 nM.

Regarding CCCAACGACUGCCGAGCGAGAGUACGCUUGAGCGCCCCACUGAGGAUGCCCACGGGCGAUUGAGGCACGG, the Kd was determined as 14.9 nM. For CCCAACGACUGCCGAGCGAGAGUACGCUUGAGCGCCCCACUGAGGAUGCCCACGGGCGAUUGCGGCACGG the value was 39.6 nM; for CCCAACGACUGCCGAGCGAGAUGACGCUUGAGCGCCCCACUGGGGAUGCCCACGGGCGAUUGGGGCACGG, 25.1 nM; for CCCAACGACUGCCGAGCGAGAUGACGCUUGAGCGCCCCACUGUGGAUGCCCACGGGCGAUUGGGGCACGG, 85.7 nM.

CCCAACGACUGCCGAGCGAGAGUACGCUUGAGCGCCCCACUGAGGAUUCCCACGGGCGAUUGGGGCACGG: the Kd was determined as 9.66 nM. Take CCCAACGACUGCCGAGCGAGAGUACGCUUGAGCGCCCCACUGAGGAUACCCACGGGCGAUUGGGGCACGG: the equilibrium dissociation constant (Kd) was found to be 9.21 nM. For CCCAACGACUGCCGAGCGAGAGUACGCUUGAGCGCCCCACUGAGGAUGCCCACGGGCGAUUGGAGCACGG, the dissociation constant (Kd) amounted to 8.7 nM. To CCCAACGACUGCCGAGCGAGAGUACGCUUGAGCGCCCCACUGAGGAUGCCCACGGGCGAUUGGCGCACGG belongs 6.91 nM; to CCCAACGACUGCCGAGCGAGAGUACGCUUGAGCGCCCCACUGAGGAUGCCCACGGGCGAUUGGUGCACGG, 6.37 nM. For CCCAACGACUGCCGAGCGAGAGUACGCUUGAGCGCCCCACUGAGGAUGCCCACGCGCGAUUGGGGCACGG the value was 7.26 nM; for CCCAACGACUGCCGAGCGAGAGUACGCUUGAGCGCCCCACUGAGGAUGCCCACGAGCGAUUGGGGCACGG, 8.23 nM. For CCCAACGACUGCCGAGCGAGAGUACGCUUGAGCGCCCCACUGAGGAUGCCCACGUGCGAUUGGGGCACGG the value was 7.97 nM.

Regarding CCCAACGACUGCCGAGCGAGAUCGCGCUUGAGCGCCCCACUGAGGAUGCCCACGGGCGAUUGGGGCACGG, the equilibrium dissociation constant (Kd) was 5.24 nM. For CCCAACGACUGCCGAGCGAGAGUACGCUUGAGCUCCCCACUGAGGAUGCCCACGGGCGAUUGGGGCACGG the value was 5.88 nM; for CCCAACGACUGCCGAGCGAGAUGACGCUUGAGCGCCCCACUGAGGAUGCCCUCGGGCGAUUGGGGCACGG, 17.6 nM. For CCCAACGACUGCCGAGCGAGAUGACGCUUGAGCGCCCCACUGAGGAUGCCCGCGGGCGAUUGGGGCACGG the value was 4.37 nM; for CCCAACGACUGCCGAGCGAGAUGACGCUUGAGCGCCCCACUGAGGAUGCCCACGGGCGGUUGGGGCACGG, 57.5 nM; for CCCAACGACUGCCGAGCGAGAGUACGCUUGAGCGCCCCACUGAGGAUGCCCACGGGCGAUUGGGACACGG, 5.12 nM. For CCCAACGACUGCCGAGCGAGAGUACGCUUGAGCGCCCCACUGAGGAUGCCCACGGGCGAUUGGGCCACGG the value was 13.4 nM; for CCCAACGACUGCCGAGCGAGAGUACGCUUGAGCGCCCCACUGAGGAUGCCCACGGGCGAUUGGGUCACGG, 6.22 nM.

Values taken from the RNAGym collection of RNA variant scans (doi:10.1038/nmeth.2970).
